Assay results: publication PMC7880549 (Bioorganic & medicinal chemistry, 2020)

What was measured:
UCHL5 [1] = molecular target: T1, UCHL5 (Homo sapiens, UniProt Q9Y5K5); assay: in vitro DUB assay with purified UCHL5 and Ub-rhodamine 110; type: biochemical
T1 sequence (Q9Y5K5 1-329): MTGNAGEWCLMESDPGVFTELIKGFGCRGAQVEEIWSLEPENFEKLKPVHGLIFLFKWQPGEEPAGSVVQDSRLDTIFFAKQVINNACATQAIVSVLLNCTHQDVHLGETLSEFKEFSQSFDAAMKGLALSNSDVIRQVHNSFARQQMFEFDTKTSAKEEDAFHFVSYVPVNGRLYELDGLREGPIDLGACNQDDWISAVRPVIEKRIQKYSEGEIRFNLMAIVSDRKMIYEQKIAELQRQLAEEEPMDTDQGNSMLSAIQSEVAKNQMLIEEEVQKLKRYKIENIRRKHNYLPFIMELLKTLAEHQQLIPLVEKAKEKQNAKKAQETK

UCHL5 [2] = molecular target: T1, UCHL5; type: biochemical; settings: MDA-MB-231 lysate pre-incubated 30 min, Ub-VS 1 μM
How it was run: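 Lysate (20 μg protein) was pre-incubated with test compound at RT, then Ub-VS was added for 11 min at RT. After SDS quench and 12% SDS-PAGE, blots were probed for UCHL5 band shift and β-actin. Two independent experiments were run.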

| improved potency versus TAB1 (UCHL5 [1]; TAB2 vs TAB1) | concentrations inhibiting UCHL5/Ub-VS conjugation (UCHL5 [2]) [µM] | improvement of IC50 compared to TA (UCHL5 [1]; TAA1 vs TA) | Compound |
| --- | --- | --- | --- |
| ca. 2.5 fold | 25 to 50 | – | Nc1ccc(-c2cn(Cc3cc(C(=O)O)cc(-c4cccc(C(=O)O)c4)c3)nn2)cc1 [TAB2] |
| – | – | ca. 33 fold | CC(C(=O)O)c1ccc(C(=O)c2cccc(-c3ccccc3C(=O)O)c2)s1 (stereo not drawn) [TAA1] |
